Measured values from publication PMC4838516 (ChemMedChem, 2016).
Where two headings read alike, the source gives them in different places.

How the values were obtained:
HCMV Pr = HCMV Pr (Human cytomegalovirus, UniProt P16753); assay: Dose-response kinetic assay of HCMV Pr with ACC tetrapeptide substrate; assay type: biochemical; conditions: read-out: HCMV Pr IC50; --- = No quantifiable inhibition
Procedure, shortened: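 Manual kinetic fluorescence assay on HCMV Pr using the tetrapeptide Ac-tBG-tBG-Asn(NMe2)-Ala carrying an ACC fluorophore, with ex/em 380/460 nm. Activity was followed over a dilution series of test compound to determine the IC50.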

KSHV Pr = KSHV Pr (Human herpesvirus 8 type P, UniProt Q2HRB6); assay: Dose-response kinetic assay of KSHV Pr with fluorogenic P6R substrate; assay type: biochemical; conditions: read-out: KSHV Pr IC50
Sequence of KSHV Pr (Q2HRB6 1-230): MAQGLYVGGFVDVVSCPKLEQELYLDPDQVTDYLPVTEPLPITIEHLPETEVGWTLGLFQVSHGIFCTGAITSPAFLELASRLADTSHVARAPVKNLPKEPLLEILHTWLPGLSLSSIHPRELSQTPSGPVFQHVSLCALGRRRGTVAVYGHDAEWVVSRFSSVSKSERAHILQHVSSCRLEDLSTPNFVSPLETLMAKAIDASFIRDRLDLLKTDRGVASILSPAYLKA
Procedure, shortened: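 Manual kinetic dose-response assay on KSHV Pr with the P6R substrate Ac-Pro-Val-Tyr-tBG-Leu-Gln-Ala-(rhodamine110)-dPro, read in a plate reader at ex/em 485/530 nm. IC50 was taken from dose-response curves of enzymatic activity; reported values are means.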

Sequence of HCMV Pr (P16753 1-256): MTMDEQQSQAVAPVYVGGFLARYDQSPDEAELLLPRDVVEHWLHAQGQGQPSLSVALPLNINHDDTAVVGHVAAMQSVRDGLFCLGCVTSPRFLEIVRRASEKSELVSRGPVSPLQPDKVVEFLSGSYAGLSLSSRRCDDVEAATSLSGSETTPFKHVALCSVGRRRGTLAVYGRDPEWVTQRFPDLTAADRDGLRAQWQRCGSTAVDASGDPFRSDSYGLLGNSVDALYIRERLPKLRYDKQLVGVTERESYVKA

IC50 (HCMV Pr): > 500 µM
IC50 (KSHV Pr): > 1000 µM
IC50 (KSHV Pr; P6R rhodamine110 substrate): > 500 µM
Compound: Nc1nc(-c2ccccc2)cs1 [Fragment 20]
